B1: tRNA (parent)
chain: GUUCCGUUGGCGUAAUGGUAACGCGUCUCCCUCCUAAGGAGAAGACUGCGGGUUCGAGUCCCGUACGGAACG

Fewer inactive variants are shown than the library holds. Where only a bound is given, the exact number is not on record here.

In this data set the parent is B1. Description: yeast fitness relative to wild type (ratio to wild type); higher = fitter; tRNA-Arg(CCU), competitive growth, 37 C, YPD. A digest of the protocol: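 Start and end populations of a pooled competition were compared by 100-nucleotide paired-end sequencing of gene amplicons. The Saccharomyces cerevisiae strains carried tRNA-Arg(CCU) gene variants at the native genomic locus, synthesised with a 3% per-site mutation rate at 69 sites, and competed in YPD at 37°C for 24 hours in six parallel replicates. Darwinian fitness relative to wild type was based on the change in genotype frequencies. Genotypes required ≥ 100 starting reads, and estimates < 0.5 were set to 0.5.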
As for GUUCCGUUGGCGUAAUGGUCACGCGUCUCCAUCCUAAGGAGAAGACUGCGGGUUCGAGCCCCGUACGGAACG, the yeast fitness was 0.599.
As to GUUCCGUUGGCGUAAUGGUCACGGGUCUGCCUCCUAGGGAGAAGACUGCGGGUUCGAGUCCCGUAGGGAACG, the yeast fitness was ≤ 0.5.
On to GUUCCGUUGGCGUAAUGGUCACGCGUCUCGCUCCUAAGGAGAAGACUGCGGGGUCGAGUCGCGUACGGAACG, for which the yeast fitness was 0.621.
To GUUCCGUUGGCGUAAUGGUCACGCGUCUCCGUCCUGAGGAGAAGACUGCGGGUUCGAGUCCCGUACGGAACG belongs 0.764.
To GUUCCGUUGGCGUAAUGGUCACGCGUCUGCCUCCUAAGGAGAAGACUGCGGGUUCGAGUCCAGUACGGAACG belongs ≤ 0.5; to GUUCCGUUGGCGUAAUGGUCACGCGUCUUCCUCCUAAGGAGAAGACUGCGGGUUCGAGUCCCGUACGGAACG, 0.715.
Consider GUUCCGUUGGCGUAAUGGUCACGCGUCUACCUCCUAAGGAGAAGACUGCGGGUUCGAGUCCCGUACGGAACG, for which the yeast fitness was 0.635.
GUUCCGUUGGCGUAAUGGUCACGGGUAUCCCUCCUAAGGAGAAAACUGCGGGUUCGAGUCCCGUACGGAACG: the yeast fitness was ≤ 0.5.
Take GUUCCGUUGGCGUAAUGGUCACGCGUCUCUCUCCUAAGGAGAAGACUGCGGGUUCGAGUCCCGUACGGAACG: the yeast fitness was 0.903.
Turning to GUUCCGUUGGCGUAAUGGUCAUGCGUCUCCCUCCUAAGGUGAAGACUGCGGGUUCGAGUCCCGUGCGGCACG, the yeast fitness is ≤ 0.5.
GUUCCGUUGGCGUAAUGGUCACGCGUCUCGCUCCUAAGGAGAAGACUGCGGGUUCGAGUGCCGUACGGAACG: the yeast fitness was ≤ 0.5.
Take GUUCCGUUGGCGUAAUGGUCACGGGUCUCCCUCCUAAGGAGAAGACUGCGGGUUCGAGUCCCGUACGGAACG: the yeast fitness worked out at 0.679.
Regarding GUUCCGUUGGCGUAAUGGUCACGCGUCUCCCUACUAAGGAGAAGACUGCGGGUUCGAGUCCCGUACGGAGCG, the yeast fitness was determined as 0.592.
For the variant GUUCCGUUGGCGUAAUGGUCACGUGUCUCCCUCCUAAGGAGAAAACUGCGGGUUCGAGUGCCGUACGGAACG, the yeast fitness was ≤ 0.5.
To GUUCCGUUGGCGUAAUGGUCACGCGUCUCCCUCCUAAGGAGAAGAAUGGGGGUUCGAGUCCCGUACGGAACG belongs 0.548.
GUUCCGUUGGCGUAAUGGUCACGCGUUUCCCUCCUAAGGAGAAGACUGCGGGUUCGAGUCCCGUACUGAACG: the yeast fitness is 0.674.
With GUUCCGUUGGCGUAAUGGUCAUGCGUCUCCCUCCUAAGGAGAAGACAGCGGGUUCGAGUCCUGUACGGAACG, the yeast fitness is 0.643.
Take GUUCCGUUGGCGUAAUGGUCACGCGUCUCCCUCGUAAGGAGAAGACUGCGGGUUCGAGUCCCGUACUGGACG: the yeast fitness was ≤ 0.5.
As to GUUCCGUUGGCGUAAUGGUCACGGGUCUCCCUCCUAAGGCGAAGACUGCGGGUUGGAGUCCCGUACGGAACG, the yeast fitness is ≤ 0.5.
Take GUUCCGUUGGCGUAAUGGUCACGCGUCUCCCUCGUAAGGAGACGACUGCGGGUUCAAGUCUCGUGCGGAACG: the yeast fitness was ≤ 0.5.
As for GUUCCGUUGGCGUAAUGGUCACGCGUCUUCCACCUAAGGAGAAGACUGCGGGUUCGAGUCCUGUACGGAUCG, the yeast fitness is ≤ 0.5.
With GUUCCGUUGGCGUAAUGGUCAGGCGUCUCCCUCCUAAGGAGAAGACGGCGCGUUCGAGUCCCAUACGCAACG, the yeast fitness was ≤ 0.5.
GUUCCGUUGGCGUAAUGGUCACGCGUCUGCCUCCUAAGGAGAAGACUGCGGGUUCGAGUCCCGUUCGGAACG: the yeast fitness was determined as 0.51.
Consider GUUCCGUUGGCGUAAUGGUCACGCGUUUCCCUCCUAAGGAGAAGACUGCGGGUUUGAGUCCCGUACGGAACG, for which the yeast fitness amounted to 0.76.
To GUUCCGUUGGCGUAAUGGUCACGCGUCUCCCUCAUAAGGAGAAGACUGCGGGUUCCAGUCCCGUACGGAACG belongs ≤ 0.5.
Consider GUUCCGUUGGCGUAAUGGUCACGCGUCUCCCUCGUAAGGAGAUGACUGCGGGUUCGAGUCCCGUACGGAACG, for which the yeast fitness was ≤ 0.5.
GUUCCGUUGGCGUAAUGGUCACGCGUUUCCCUCGUAAGGAGACGACUGCGGGUUCGAGUCUGGUACGGAACG: the yeast fitness is ≤ 0.5.
To GUUCCGUUGGCGUAAUGGUCACGGGUCUCCCUGCUAAGGAGAAGACUGCGGGUUCGAGUCCCGUACGGAACG belongs ≤ 0.5; to GUUCCGUUGGCGUAAUGGUCACGCGUCUCCUUCCUAAGGAGAAGACUGCGGGUUCGAGUCCCGUACGGAACG, 1.03; to GUUCCGUUGGCGUAAUGGUCACGCGUCUCCGUCCUAAGGAGAAGACUGCGGGUUCGAGUCCCGUACGGAACG, 0.744.
Take GUUCCGUUGGCGUAAUGGUCACGCGUCUCUCUCCUAAGGAGAAGACUGCGGGUUCGAGUCACGUACGGAACG: the yeast fitness is ≤ 0.5.
To GUUCCGUUGGCGUAAUGGUCACGCGUCUCCCUACUAAGAAGAAGACUGCGGGUUCGAGUCCCGUACGGAACG belongs ≤ 0.5.
On to GUUCCGUUGGCGUAAUGGUCACGCGUCUCCCUCUUAAGGAGAAGACUGCGGAUUCGAGUCCCGUACGGAACG, for which the yeast fitness was 0.574.
For the variant GUUCCGUUGGCGUAAUGGUCAUGCGUCUCCCUCCUAAGCAGAAGACUGCGGGUUCGAGUCCCGUACGGAACG, the yeast fitness was ≤ 0.5.
To GUUCCGUUGGCGUAAUGGUCACGGGUAUCCCUCCUAAGGAGAAGACUGCGCGUUCGAGUCUCGUACGGAACG belongs 0.586; to GUUCCGUUGGCGUAAUGGUCACGCGUCUCCCUCGUAAGGAGAAGACUGCGGGUUCGAGUCCCGUAUGGAACG, ≤ 0.5; to GUUCCGUUGGCGUAAUGGUCACGCGUCUCGCUCCUAAGGAGAAGAAGGAGGAUUCGACUCCCGGGCGGAACG, ≤ 0.5.
GUUCCGUUGGCGUAAUGGUCACGCGUUUCCCUCCUACGGAGGAGACUGCGGGUUCGAGUCCCGUACGGAACG: the yeast fitness worked out at 0.688.
As to GUUCCGUUGGCGUAAUGGUCACGCGUCUCACUCCUAAGGAGAAGACUGCGGGUUAGAGUCCCGUACGGAACG, the yeast fitness was determined as 0.571.
With GUUCCGUUGGCGUAAUGGUCACGCGUCUCACUCCUAAGGAGAAGACUGCGGGUUGGAGUCCCGUACGGAACG, the yeast fitness was 0.557.
For the variant GUUCCGUUGGCGUAAUGGUCACGUGUCUCCCUCCUAAGGAGAAGACUGCGGGUUCGGGUCUCGUACGGAACG, the yeast fitness stood at 0.617.
To GUUCCGUUGGCGUAAUGGUCACGCGUUUCCCUCCUACGGAGGAGACUGCGGGUUCGAGUCCCGUAUGGAACG belongs ≤ 0.5; to GUUCCGUUGGCGUAAUGGUCACGCGUCUCCCUCUUAAGGAGAAGACUGCGGGUUCGAGUACCGUAUGGAUCG, ≤ 0.5; to GUUCCGUUGGCGUAAUGGUCACGCGUCUUCCUCCUAAGGAGAAGACUGGGGGUUCGAGUCCCCUAGGGAACG, ≤ 0.5.
Take GUUCCGUUGGCGUAAUGGUCAGGCGUCUCCCUCCUAAGGAGAAGACUGCGGGUUCGAGUACCGUACGGAACG: the yeast fitness is ≤ 0.5.
Next, GUUCCGUUGGCGUAAUGGUCACGCGUCUCACUCCUAAGGAGAAGACUGCGGGUUAGAGUCCCGUACAGAACG: 0.534.
As for GUUCCGUUGGCGUAAUGGUCACGCGUCUCCCUCAUAGGGAGAAGACUGCGGGUUCGAGUCCUGUAUGGAACG, the yeast fitness turned out to be 0.554.
With GUUCCGUUGGCGUAAUGGUCACGCGUCUCUCUCCUAAGGAGAAGACUGCGGGUUCGAGUCCCGUACGAAACG, the yeast fitness was ≤ 0.5.
For the variant GUUCCGUUGGCGUAAUGGUCACGCGUGUCCCUCCUAAGGAGAAGACUGCGGGUUCGAGUCCCGUACGGAACG, the yeast fitness stood at 0.633.
With GUUCCGUUGGCGUAAUGGUCAUGCGUCUCCCUCCUAAGGAGAAGCCUGCGGGUUCGAGUCCCGUCCGGAACG, the yeast fitness was ≤ 0.5.
Turning to GUUCCGUUGGCGUAAUGGUCACGGGUCUCCCUCCUAAGGAGGAGACUGCGGGUUCGAGUCCCGUACGGAACG, the yeast fitness was determined as 0.585.
In the case of GUUCCGUUGGCGUAAUGGUCAUGCGUCUCCCUCCUAAGGAGAUGACUGCGGGUUCGAGUCCCGUACGGAACG, the yeast fitness was found to be 0.584.
On to GUUCCGUUGGCGUAAUGGUCACGCGUCUUCCUCCUAAGGAGAAGACUGCGGGUUCGAGUCCCGUAUGGAACG, for which the yeast fitness was 0.603.
In the case of GUUCCGUUGGCGUAAUGGUCACGCGUCUCCCUCAUAAGGAGAAGACUGCGGGUUCGAGUCCCCUACGGAACG, the yeast fitness is ≤ 0.5.
With GUUCCGUUGGCGUAAUGGUCACGCGUCUCGCUCCUAAGGGGAAGACUGCGGGUUCGAGUCCCGUACGGAACG, the yeast fitness was ≤ 0.5.
Regarding GUUCCGUUGGCGUAAUGGUCACGCGUCUUCCUCCUAAGGAGAAGACUGCCGGUUCGAGGCCUGUACGAAACG, the yeast fitness is 0.567.
Next, GUUCCGUUGGCGUAAUGGUCACGAGUCUCCCUCCUAAGGAGAAGACUGCGGGUUCAAGUCCUGUACGGACCG: 0.588; GUUCCGUUGGCGUAAUGGUCACGCGUCUCCCUCAUAAGGAGAAGACUGCGGGUUCGAGUCCUGUACGGAACG: ≤ 0.5; GUUCCGUUGGCGUAAUGGUCACGCGUUUCCCUCCUAAGGAGAAGACUGCGGGUUCGAGUCCCGUACGGUACG: 0.81.
Next, GUUCCGUUGGCGUAAUGGUCACGGGUCUCCCUCCUAAGGAGAAGACUGCGGGUUCGAGUCCCGCACGGAACG: 0.56; GUUCCGUUGGCGUAAUGGUCACGCGUUUCCCUCCUAAGGAGAAGACUGCGCGUUCGAGUCCCGAAUGGCACG: ≤ 0.5; GUUCCGUUGGCGUAAUGGUCACGCGUCUCCCUCUUAAGGAGAAGACUGCGGGUUCGAGUCCCGUAUGGAACG: 0.543.
On to GUUCCGUUGGCGUAAUGGUCACGCGUCUCUCUCCUAAGGAGAAGAAUGCGGGUUCGAGUCCGGUGCGGAACG, for which the yeast fitness turned out to be 0.534.
Regarding GUUCCGUUGGCGUAAUGGUCACGCGUCUGCCUCCUAAGGAGAAGACUGCGGAUUCGAGUCCCGUACGGAACG, the yeast fitness was ≤ 0.5.
Next, GUUCCGUUGGCGUAAUGGUCACGCGUCUCUCUCCUAAGGAGAAGACUGCGCGUUGGUGUCCCGUAUGGAACG: ≤ 0.5; GUUCCGUUGGCGUAAUGGUCACGCGUUUCCCUCCUAAGGCGAAGACUGCGGGUUCGAGUCCCGUACGGAACG: 0.63.
On to GUUCCGUUGGCGUAAUGGUCACGCGUCUCCAUCGUAAGGAGAAGACUGCGGGUUCGGGUCCCGUUCGGAACG, for which the yeast fitness was ≤ 0.5.
GUUCCGUUGGCGUAAUGGUCAUGCGUCUCCCUCCUAAGGAGAAGACUGCGGGUUCGAGUCCCGUAUGGAACG: the yeast fitness worked out at 0.622.
Regarding GUUCCGUUGGCGUAAUGGUCACGCGUCUCCCUCAUAGGGAGAAGAAUGCGGGUUCGAGUCCCGUACGGACCG, the yeast fitness is ≤ 0.5.
Consider GUUCCGUUGGCGUAAUGGUCACGCGUCUCCCUCUUAAGGAGAAGACUGCGGAUUCGAGUCCCGUACGAAACG, for which the yeast fitness is ≤ 0.5.
Take GUUCCGUUGGCGUAAUGGUCACGCGUCUCCCUCGUAAGGAGAAGACUGCGGGUUCGAGUCCCGUACGGAACG: the yeast fitness is 0.527.
Regarding GUUCCGUUGGCGUAAUGGUCACGCGUCUCCCUCUUAAGGAGAAGACUGCGGGUUCGAGUCCCGUACGGAACG, the yeast fitness amounted to 0.65.
On to GUUCCGUUGGCGUAAUGGUCACGGGUCUCCCUCCUAGGGAGAAGACUGCGGGUUCGAGUCCCGUACGGAACG, for which the yeast fitness is ≤ 0.5.
To GUUCCGUUGGCGUAAUGGUCACGUGUCUCCCUCCUAAGGAGUAGACUGCGGGUUCGAGCCCCGUACGGAACG belongs 0.619; to GUUCCGUUGGCGUAAUGGUCACGUGUCUCCCUCCUAAGGAGAAGACUGCGGGUUCGAGUCGCGUACGGAACG, ≤ 0.5.

The values above are taken from the RNAGym collection of RNA variant scans (doi:10.1126/science.aae0568).
